Data set [1] can be described thus: Partition coefficient (logP). The note with it: octanol/water; read-out: logP. Type of data set: physicochemical.
Data set [2] concerns Mus musculus. The data set can be described thus: Percent increase in mean life span relative to treatment with an equivalent dose of vincristine alone at 25 mg/kg in mice with vincristine-resistantmurine leukemia P388/VCR cells. Type of data set: functional. The method in brief:
(§1)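 CDF1 mice were implanted ip with 1 × 10^6 P388/VCR cells. Agent and 0.2 mg/kg vincristine were given simultaneously ip once daily, days 1–7. Mean survival over up to 30 days was compared with vincristine alone at an equivalent dose, giving % increase in life span. Student t-test was applied to mean survival time.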

The test system of data set [3] is Mus musculus. The data set can be described thus: Percent increase in mean life span in mice infected with leukemia P388/VCR, at 25 mg/Kg dose. Type of data set: functional. Put shortly:
(§2)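 CDF1 mice (groups of 10–15) were implanted ip with 1 × 10^6 P388/VCR cells. Agent plus 0.2 mg/kg vincristine were given together ip once daily on days 1–7, starting 1 day post-implant, in cremophor/ethanol or propylene glycol/ethanol vehicle. Survival was recorded to 30 days. Result is the % increase in mean life span versus placebo control.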

Data set [4] has as its system Mus musculus. Description: Percent increase in mean life span when 0.2 mg/kg vincristine was administered ip once daily on days 1-7, in mice infected with leukemia P388/VCR. Type of data set: functional. Further details: concentration or dose not given beside the values. As to conditions: route intraperitoneal. Put shortly:
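CDF1 mice bearing ip P388/VCR (1 × 10^6 cells) received 0.2 mg/kg vincristine ip once daily on days 1–7. Mean survival to 30 days was expressed as % increase in life span relative to placebo control.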

Data set [5] deals with Mus musculus. Description: Relative tumor growth inhibition against human epidermoid carcinoma KB/8.5 implanted subcutaneously only in mice at 8 mg/kg (DOX). As to conditions: route subcutaneous. Type of data set: functional. The method in brief: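 KB/8.5 cells grown in RPMI 1640 with 5% fetal calf serum plus colchicine (10 ng/mL), which was removed for two passages. 8 × 10^6 cells were then implanted sc in athymic nude mice. At 100-300 mg tumor mass, mice were grouped 5-10/group. Doxorubicin was given as a single iv dose (8 mg/kg). Tumor mass was measured on day 14, and relative growth was compared with saline control.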

For data set [6], the system named is Mus musculus. Description: Percent tumor growth inhibition against human epidermoid carcinoma KB/8.5 implanted subcutaneously in mice at 100 mg/kg of compound along with 8 mg/kg (DOX ) was determined. Type of data set: functional. Put shortly:
(§3)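 Athymic nude mice bearing sc KB/8.5 tumors (8×10^6 cells, colchicine withdrawn for two passages), grouped at 100–300 mg tumor mass, 5–10 mice/group. Doxorubicin 8 mg/kg given once iv; reversal agent or placebo given sc 2 h before and 2 h after. Tumor mass on day 14 used for relative tumor growth versus doxorubicin alone; Student t-test on log RTG.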

Data set [7] can be described thus: (§4) In vitro concentration at which 50% of human colon carcinoma cells (S1-B1-20) resistant to bisantrene have survived. Type of data set: ADME, cell-based, S1B1-20. As to conditions: S1-B1-20 human colon carcinoma cells resistant to bisantrene, read-out: LD50 (the source's name). The method in brief:
(§5)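 S1-B1-20 cells (LS 174 T-derived S1 clone selected in bisantrene over 12–16 weeks), trypsinized, 20 000 cells/well. Test agent alone in DMSO (≤0.1% final), 0.1–80 µM, 3 days at 37 °C, 7% CO2. Survival by sulforhodamine B read at 540 nm versus untreated cells. Two to four measurement sets were made, and the value is the concentration giving 50% survival from a best-fit curve.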

Data set [8] has as its system S1B1-20. Description: In vitro concentration required to inhibit tumor activity on subclone of human colon carcinoma cells (S1-B1-20) resistant to bisantrene. Type of data set: functional, cell-based. Put shortly: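 S1-B1-20 cells (S1 clone of LS 174 T, selected in bisantrene over 12–16 weeks) plated at 20 000 cells/well with or without 20 μM bisantrene, plus test agent 0.1–80 μM from DMSO stock (final DMSO ≤0.1%). 3 days, 37 °C, 7% CO2. Survival by sulforhodamine B at 540 nm. IC50 from best-fit curve of difference score (survival alone minus survival with bisantrene) at 50; 2–4 sets of measurements.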

Data set [9] has as its system Mus musculus. The data set can be described thus: Percent increase in mean life span relative to treatment with an equivalent dose of vincristine alone at 6.3 mg/kg in mice with vincristine-resistantmurine leukemia P388/VCR cells. Type of data set: functional. The method in brief:
as §1

Data set [10] relates to Mus musculus. Description: Percent increase in mean life span in mice infected with leukemia P388/VCR, at 6.3 mg/Kg dose. Type of data set: functional. The method in brief: as §2
Data set [11] relates to Mus musculus. Description: Percent increase in mean life span relative to treatment with an equivalent dose of vincristine alone at 12.5 mg/kg in mice with vincristine-resistantmurine leukemia P388/VCR cells. Type of data set: functional. Put shortly: as §1
Data set [12] deals with Mus musculus. The data set can be described thus: Percent increase in mean life span in mice infected with leukemia P388/VCR, at 12.5 mg/Kg dose. Type of data set: functional. The method in brief:
as §2

Data set [13] deals with Mus musculus. The data set can be described thus: Percent tumor growth inhibition against human epidermoid carcinoma KB/8.5 implanted subcutaneously in mice at 50 mg/kg of compound along with 8 mg/kg (DOX ) was determined. Type of data set: functional. The method in brief: as §3
Data set [14] deals with S1B1-20. Described as §4. Type of data set: ADME, cell-based. As to conditions: s1b1-20, read-out: LD50 (the source's name). Put shortly: as §5
Data set [15] concerns Mus musculus. The data set can be described thus: Percent increase in mean life span relative to treatment with an equivalent dose of vincristine alone at 50 mg/kg in mice with vincristine-resistantmurine leukemia P388/VCR cells. Type of data set: functional. The method in brief: as §1
For data set [16], the system named is Mus musculus. The data set can be described thus: Percent increase in mean life span in mice infected with leukemia P388/VCR, at 50 mg/Kg dose. Type of data set: functional. Put shortly:
as §2

Data set [17] has as its system Mus musculus. Description: Percent tumor growth inhibition against human epidermoid carcinoma KB/8.5 implanted subcutaneously in mice at 25 mg/kg of compound along with 8 mg/kg (DOX ) was determined. Type of data set: functional. Put shortly: as §3

Structures are written as SMILES.

For `COc1cc2c(cc1OC)CN(CCCCCCC(Sc1ccccc1)c1ccccc1)CC2` (stereo unspecified), in data set [1], the logP is 7.99. Further, the increase in lifespan (ILS) at 25 mg/kg with Mus musculus [2] turned out to be 46%; in the data set on Mus musculus [3], 68%. The increase in lifespan (ILS) with Mus musculus [4] is 15%. This compound also had a Relative tumor growth in the data set with Mus musculus [5] of 59. For the same compound, in the data set on Mus musculus [6], the tumour growth inhibition (TGI) was 65%. Besides, the CC50 in [7] turned out to be 24.6 µM. Besides, it took 3.82 µM to reach half-maximal inhibition in the data set with S1B1-20 [8] (Homo sapiens, S1B1-20) (IC50).

With `COc1ccc(C(C#N)(CCCCCN2CCc3ccccc3C2)Sc2ccc(C)cc2)cc1OC` (stereo unspecified), the logP in data set [1] was determined as 6.72. For the same compound, the ILS at 25 mg/kg in the data set on Mus musculus [2] worked out at 11%; with Mus musculus [3], 27%. Also, the ILS in the data set on Mus musculus [4] stood at 14%. Besides, the CC50 in data set [7] amounted to 24.7 µM. Further, the IC50 in the data set on S1B1-20 [8] (Homo sapiens, S1B1-20) is 2.56 µM.

Turning to `COc1ccc(C(CCCCCN2CCc3cc(OC)c(OC)cc3C2)Sc2ccc(C)cc2)cc1OC` (stereo unspecified), the logP in [1] was 7.42. Also, the ILS at 6.3 mg/kg with Mus musculus [9] was determined as 13%; in the data set with Mus musculus [10], 37%. In the data set on Mus musculus [4], this compound displayed an ILS of 21%. In addition, in the data set on Mus musculus [5], the Relative tumor growth is recorded as 58. Besides, the tumour growth inhibition (TGI) in the data set on Mus musculus [6] came to 68%. In [7], the CC50 is 16.9 µM. The compound also had an IC50 in the data set with S1B1-20 [8] (Homo sapiens, S1B1-20) of 0.33 µM.

For `COc1ccc(C(C#N)(CCN2CCc3cc(OC)c(OC)cc3C2)Sc2ccc(C)cc2)cc1OC` (stereo unspecified), in [1], the logP was 4.59. Further, the results for the increase in lifespan (ILS) at 12.5 mg/kg with Mus musculus [11] and with Mus musculus [12] were 13% and 89%, respectively. Also, the ILS with Mus musculus [4] came out at 67%. In data set [7], the CC50 was 33.7 µM. The IC50 with S1B1-20 [8] (Homo sapiens, S1B1-20) came to 2.3 µM.

Take `COc1ccc(C(C#N)(CCCCCN2Cc3cc(OC)c(OC)cc3C2)Sc2ccc(C)cc2)cc1OC` (stereo in doubt; 28a): the lipophilicity (logP) in data set [1] was found to be 5.55. The figures for the ILS at 25 mg/kg in the data set on Mus musculus [2] and in the data set with Mus musculus [3] were 41% and 63%, respectively. The increase in lifespan (ILS) with Mus musculus [4] worked out at 15%. Further, the Relative tumor growth with Mus musculus [5] is recorded as 67. The compound also showed an inhibition of tumour growth (TGI) in the data set on Mus musculus [13] of 65%. Further, the CC50 with S1B1-20 [14] turned out to be 22.8 µM. The half-inhibitory concentration (IC50) in the data set on S1B1-20 [8] (s1b1-20) stood at 0.81 µM.

Consider `COc1ccc(C(C#N)(CCCCCN2Cc3cc(OC)c(OC)cc3C2)SC2CCCCC2)cc1OC` (stereo in doubt; 28c), for which the CC50 in the data set with S1B1-20 [14] came out at 15 µM. This compound also gave an IC50 with S1B1-20 [8] (s1b1-20) of 0.35 µM.

As for `COc1ccc(C(C#N)(CCCCCN2CCc3cc(OC)c(OCCn4ccnc4)cc3C2)Sc2ccc(C)cc2)cc1OC` (stereo in doubt; 39a), the ILS at 50 mg/kg in the data set on Mus musculus [15] was 48%; in the data set with Mus musculus [16], 71%. Besides, the increase in lifespan (ILS) in the data set with Mus musculus [4] amounted to 15%. The Relative tumor growth with Mus musculus [5] is on record as 67. The TGI in the data set on Mus musculus [17] was 46%. Moreover, the CC50 with S1B1-20 [14] was 14.7 µM. Further, 0.69 µM corresponded to half-maximal inhibition in the data set on S1B1-20 [8] (s1b1-20) (IC50).

Regarding `COc1ccc(C(C#N)(CCCCCN2Cc3cc(OC)c(OC)cc3C2)Sc2ccc(C)cc2)cc1OC` (stereo in doubt; 44), in the data set on S1B1-20 [14], the CC50 amounted to 11.4 µM. Further, it took 0.26 µM to reach half-maximal inhibition in the data set with S1B1-20 [8] (s1b1-20) (IC50).

`COc1cc2c(cc1OC)CN(CCCCCCC(Sc1ccc(C)cc1)c1ccc(OC)c(OCCn3ccnc3)c1)CC2` (stereo in doubt; 47) gave a Relative tumor growth in the data set with Mus musculus [5] (8 mg/kg) of 80. Also, the TGI in the data set on Mus musculus [6] turned out to be 56%. Moreover, the CC50 in the data set with S1B1-20 [14] was 5.64 µM. For the same compound, the IC50 in the data set with S1B1-20 [8] (s1b1-20) was 0.29 µM.

Broadly, the logP is the decadic logarithm of the partition coefficient of the neutral form, usually between octanol and water. Broadly, the ILS is how much longer treated animals lived than controls. The TGI is the reduction of tumour growth relative to the control group. The term IC50 denotes the concentration needed to halve the response being measured.

Source of the values: ChEMBL document CHEMBL1132241, “Novel multidrug resistance reversal agents” (J Med Chem, 1999).
